Assay results from different studies.
Compare with care: the assays were run in different laboratories.
Target: Ephrin type-A receptor 7 (EPHA7, Homo sapiens, UniProt Q15375)

CCCCNc1ncc2c(-c3ccc(F)cc3)nn(C[C@H]3CC[C@H](N)CC3)c2n1 — inhibition (target engagement in cells, inhibitor, chemoproteomics; 20 mM): 43.9%
CCN(CC)CCNC(=O)c1c(C)[nH]c(/C=C2\C(=O)Nc3ccc(F)cc32)c1C — inhibition (enzyme activity, inhibitor; 0.3 µM): 3%
O=C(NS(=O)(=O)c1ccc(NCC2CCOCC2)c([N+](=O)[O-])c1)c1ccc(N2CCN(Cc3ccc(C(F)(F)F)cc3-c3ccc(Cl)cc3)CC2)cc1Oc1cnc2[nH]ccc2c1 — remaining binding (cell-free assay, competition with immobilised ligand; 1 µM): 88%
CCCOc1ccc(OC)c(F)c1C(=O)c1ccc(C(=O)N[C@@H]2CNC[C@H]2NC(=O)c2ccc3[nH]ncc3c2)cc1 — remaining activity (enzyme activity, inhibitor; 10 µM): 29%
CO[C@@H](C)c1c(Nc2ccc([C@H](N(C)C(=O)C3CCS(=O)(=O)CC3)C(F)(F)F)cc2)cnc2cc(Cl)nn12 — remaining binding (cell-free assay, competition with immobilised ligand; 1 µM): 84%
Cc1ccc(C(=O)NCc2ccsc2)cc1C#Cc1cn(C(C)C)c2ncnc(N)c12 — activity vs control (enzyme activity, inhibitor; 1 µM): 21%
C[C@@H](c1cccc(C#N)c1)n1cc(Cl)cc(C(N)=O)c1=N — remaining binding (cell-free assay, competition with immobilised ligand; 1 µM): 100%
CC(C)(C)c1nc2c(s1)c1nc(N)ncc1c1ccc(NS(=O)(=O)c3c(F)cccc3F)c(F)c12 — remaining activity (enzyme activity, inhibitor, radiometric; 1 µM): 96%
O=C1NC(=O)c2cc(Nc3ccc(F)cc3)c(Nc3ccc(F)cc3)cc21 — remaining signal (cell-free assay; 0.5 µM): 84.6%
CC(C)(O)[C@H]1CC[C@H](Nc2ccc3ncc(-c4cccc(C(F)(F)F)c4)n3n2)CC1 — remaining activity (enzyme activity, inhibitor; 1 µM): 93.3%
CNC(=O)c1cc(Oc2ccc(NC(=O)Nc3ccc(Cl)c(C(F)(F)F)c3)cc2)ccn1 — inhibition (enzyme activity, inhibitor; 0.3 µM): 30%
COc1ccc2c(c1)O[C@@H](c1ccc(OC)c(OC)c1)C[C@H]2NC(=O)C1(c2ccc3c(c2)OC(F)(F)O3)CC1 — remaining binding (cell-free assay, competition with immobilised ligand; 1 µM): 86%
CCCS(=O)(=O)Nc1ccc(F)c(C(=O)c2c[nH]c3ncc(-c4ccc(Cl)cc4)cc23)c1F — inhibition (enzyme activity, inhibitor; 1 µM): < 10%
Cc1sc(C(=O)NC2COC2)cc1-n1cc(NC(=O)Nc2c(F)cccc2Cl)cn1 — remaining activity (enzyme activity, inhibitor; 10 µM): 98.6%
COc1cc(Cl)c(C(=O)N[C@@H](CN[C@H]2CC[C@@H](N)CC2)Cc2ccc(C#N)cc2)cc1-c1ccc(CN[C@H](C)c2ccc(C)cc2)o1 — remaining activity (enzyme activity, inhibitor; 1 µM): 105%
N#CCCc1ccc2c(c1)-c1[nH]c3ccc([N+](=O)[O-])cc3c1CC(=O)N2 — remaining signal (cell-free assay; 0.5 µM): 95.3%
Cn1nc(C(=O)NCc2ccc(C(=O)O)cc2)cc1-c1ccc2[nH]ccc2c1 — remaining binding (cell-free assay, competition with immobilised ligand; 0.1 µM): 82%
Cc1ccc(Nc2nccc(N(C)c3ccc4c(C)n(C)nc4c3)n2)cc1S(N)(=O)=O — inhibition (enzyme activity, inhibitor; 10 µM): 34%
CCN(CC)c1ccc(C2=NNC(=O)CC2C)cc1[N+](=O)[O-] (centres unmarked) — remaining activity (enzyme activity, inhibitor; 10 µM): 91%
CC(=O)C1=C(C)N(c2cccc(C(F)(F)F)c2)C(=O)N[C@@H]1c1ccc(C#N)nc1 — remaining binding (cell-free assay, competition with immobilised ligand; 1 µM): 100%
